{"source": "ChEMBL document CHEMBL5303300", "about": "“EUbOPEN Chemogenomics Library - Multiplex” (2023)", "system": "Fibroblast", "assay": "Multiplex assay against human fibroblast", "type": "toxicity, cell-based", "details": "number of replicates 2", "in_short": "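Live cells carried four stains from seeding: Hoechst33342, BioTracker Green Microtubule Cytoskeleton Dye, MitoTracker Red and Annexin V Alexa Fluor 680. They were imaged on a CQ1 microscope at 37°C and 5% CO2 after compound addition. Using CellPathfinder machine-learning gating, cells were split into Hoechst high-intensity objects or normal cells, normal cells into healthy, pyknosed or fragmented nuclei, and pyknosed cells into mitotic or apoptotic; tubulin, mitochondrial-mass and membrane-permeability phenotypes are per cents of healthy-nucleus cells.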", "key": {"[1]": {"details": "12 h, 1 µM, compound concentration 1 uM"}, "[2]": {"details": "12 h, 10 µM, compound concentration 10 uM"}, "[3]": {"details": "24 h, 1 µM, compound concentration 1 uM"}, "[4]": {"details": "24 h, 10 µM, compound concentration 10 uM"}, "[5]": {"details": "48 h, 1 µM, compound concentration 1 uM"}, "[6]": {"details": "48 h, 10 µM, compound concentration 10 uM"}}, "note": "Where “and” joins values, the source holds several entries; their conditions need not be identical. Equal entries are not always repeated."}
{"smiles": "CN(C)[C@H]1CC[C@H](Nc2ncc3ncnc(Nc4ccc(F)c(Cl)c4)c3n2)CC1", "values": [{"measurement": "Population Apoptotic (%)", "setting": "[1]", "value": "68% and 45%"}, {"measurement": "Population Fragmented Nuclei (%)", "setting": "[1]", "value": "26% and 29%"}, {"measurement": "Population Healthy Nuclei (%)", "setting": "[1]", "value": "54% and 50%"}, {"measurement": "Population Hoechst High Intensity Objects (%)", "setting": "[1]", "value": "1% and 0%"}, {"measurement": "Population Membrane Permeable-Phenotype (%)", "setting": "[1]", "value": "4% and 9%"}, {"measurement": "Population Mitochondria Different-Phenotype (%)", "setting": "[1]", "value": 1, "unit": "%"}, {"measurement": "Population Mitotic Cells (%)", "setting": "[1]", "value": "31% and 55%"}, {"measurement": "Population Normal (%)", "setting": "[1]", "value": "98% and 99%"}, {"measurement": "Population Pyknosed Nuclei (%)", "setting": "[1]", "value": "18% and 19%"}, {"measurement": "Population Tubulin-Different-Phenotype (%)", "setting": "[1]", "value": "16% and 11%"}, {"measurement": "Total Cell Count", "setting": "[1]", "value": "309 and 205"}, {"measurement": "Population Apoptotic (%)", "setting": "[2]", "value": "31% and 27%"}, {"measurement": "Population Fragmented Nuclei (%)", "setting": "[2]", "value": "30% and 24%"}, {"measurement": "Population Healthy Nuclei (%)", "setting": "[2]", "value": "45% and 51%"}, {"measurement": "Population Hoechst High Intensity Objects (%)", "setting": "[2]", "value": "18% and 10%"}, {"measurement": "Population Membrane Permeable-Phenotype (%)", "setting": "[2]", "value": "2% and 3%"}, {"measurement": "Population Mitochondria Different-Phenotype (%)", "setting": "[2]", "value": 0, "unit": "%"}, {"measurement": "Population Mitotic Cells (%)", "setting": "[2]", "value": "68% and 72%"}, {"measurement": "Population Normal (%)", "setting": "[2]", "value": "81% and 89%"}, {"measurement": "Population Pyknosed Nuclei (%)", "setting": "[2]", "value": "24% and 23%"}, {"measurement": "Population Tubulin-Different-Phenotype (%)", "setting": "[2]", "value": "4% and 3%"}, {"measurement": "Total Cell Count", "setting": "[2]", "value": "681 and 574"}, {"measurement": "Population Apoptotic (%)", "setting": "[3]", "value": "54% and 67%"}, {"measurement": "Population Fragmented Nuclei (%)", "setting": "[3]", "value": "28% and 20%"}, {"measurement": "Population Healthy Nuclei (%)", "setting": "[3]", "value": "48% and 63%"}, {"measurement": "Population Hoechst High Intensity Objects (%)", "setting": "[3]", "value": 0, "unit": "%"}, {"measurement": "Population Membrane Permeable-Phenotype (%)", "setting": "[3]", "value": "3% and 6%"}, {"measurement": "Population Mitochondria Different-Phenotype (%)", "setting": "[3]", "value": "1% and 2%"}, {"measurement": "Population Mitotic Cells (%)", "setting": "[3]", "value": "45% and 32%"}, {"measurement": "Population Normal (%)", "setting": "[3]", "value": "100% and 99%"}, {"measurement": "Population Pyknosed Nuclei (%)", "setting": "[3]", "value": "23% and 16%"}, {"measurement": "Population Tubulin-Different-Phenotype (%)", "setting": "[3]", "value": "11% and 13%"}, {"measurement": "Total Cell Count", "setting": "[3]", "value": "208 and 288"}, {"measurement": "Population Apoptotic (%)", "setting": "[4]", "value": "18% and 27%"}, {"measurement": "Population Fragmented Nuclei (%)", "setting": "[4]", "value": "27% and 28%"}, {"measurement": "Population Healthy Nuclei (%)", "setting": "[4]", "value": "44% and 47%"}, {"measurement": "Population Hoechst High Intensity Objects (%)", "setting": "[4]", "value": "19% and 27%"}, {"measurement": "Population Membrane Permeable-Phenotype (%)", "setting": "[4]", "value": "6% and 3%"}, {"measurement": "Population Mitochondria Different-Phenotype (%)", "setting": "[4]", "value": "0% and 1%"}, {"measurement": "Population Mitotic Cells (%)", "setting": "[4]", "value": "81% and 72%"}, {"measurement": "Population Normal (%)", "setting": "[4]", "value": "80% and 72%"}, {"measurement": "Population Pyknosed Nuclei (%)", "setting": "[4]", "value": "27% and 24%"}, {"measurement": "Population Tubulin-Different-Phenotype (%)", "setting": "[4]", "value": "5% and 4%"}, {"measurement": "Total Cell Count", "setting": "[4]", "value": "464 and 636"}, {"measurement": "Population Apoptotic (%)", "setting": "[5]", "value": "68% and 56%"}, {"measurement": "Population Fragmented Nuclei (%)", "setting": "[5]", "value": "22% and 32%"}, {"measurement": "Population Healthy Nuclei (%)", "setting": "[5]", "value": "61% and 50%"}, {"measurement": "Population Hoechst High Intensity Objects (%)", "setting": "[5]", "value": "2% and 0%"}, {"measurement": "Population Membrane Permeable-Phenotype (%)", "setting": "[5]", "value": "7% and 9%"}, {"measurement": "Population Mitochondria Different-Phenotype (%)", "setting": "[5]", "value": 0, "unit": "%"}, {"measurement": "Population Mitotic Cells (%)", "setting": "[5]", "value": "31% and 43%"}, {"measurement": "Population Normal (%)", "setting": "[5]", "value": "97% and 99%"}, {"measurement": "Population Pyknosed Nuclei (%)", "setting": "[5]", "value": "15% and 17%"}, {"measurement": "Population Tubulin-Different-Phenotype (%)", "setting": "[5]", "value": "10% and 6%"}, {"measurement": "Total Cell Count", "setting": "[5]", "value": "264 and 218"}, {"measurement": "Population Apoptotic (%)", "setting": "[6]", "value": "20% and 21%"}, {"measurement": "Population Fragmented Nuclei (%)", "setting": "[6]", "value": "31% and 34%"}, {"measurement": "Population Healthy Nuclei (%)", "setting": "[6]", "value": "38% and 37%"}, {"measurement": "Population Hoechst High Intensity Objects (%)", "setting": "[6]", "value": "22% and 26%"}, {"measurement": "Population Membrane Permeable-Phenotype (%)", "setting": "[6]", "value": "5% and 1%"}, {"measurement": "Population Mitochondria Different-Phenotype (%)", "setting": "[6]", "value": 0, "unit": "%"}, {"measurement": "Population Mitotic Cells (%)", "setting": "[6]", "value": "79% and 78%"}, {"measurement": "Population Normal (%)", "setting": "[6]", "value": "77% and 73%"}, {"measurement": "Population Pyknosed Nuclei (%)", "setting": "[6]", "value": "30% and 27%"}, {"measurement": "Population Tubulin-Different-Phenotype (%)", "setting": "[6]", "value": "5% and 2%"}, {"measurement": "Total Cell Count", "setting": "[6]", "value": "527 and 613"}]}
{"smiles": "CS(=O)(=O)c1ccc(C(=O)Nc2cccc(COc3ccc(Br)cc3CN3CC[C@@H](O)C3)c2)c(Cl)c1.O=CO", "values": [{"measurement": "Population Apoptotic (%)", "setting": "[1]", "value": "41% and 38%"}, {"measurement": "Population Fragmented Nuclei (%)", "setting": "[1]", "value": 8, "unit": "%"}, {"measurement": "Population Healthy Nuclei (%)", "setting": "[1]", "value": "61% and 73%"}, {"measurement": "Population Hoechst High Intensity Objects (%)", "setting": "[1]", "value": 0, "unit": "%"}, {"measurement": "Population Mitotic Cells (%)", "setting": "[1]", "value": "58% and 61%"}, {"measurement": "Population Normal (%)", "setting": "[1]", "value": 100, "unit": "%"}, {"measurement": "Population Pyknosed Nuclei (%)", "setting": "[1]", "value": 18, "unit": "%"}, {"measurement": "Total Cell Count", "setting": "[1]", "value": "146 and 167"}, {"measurement": "Population Apoptotic (%)", "setting": "[2]", "value": "50% and 40%"}, {"measurement": "Population Fragmented Nuclei (%)", "setting": "[2]", "value": "18% and 16%"}, {"measurement": "Population Healthy Nuclei (%)", "setting": "[2]", "value": "55% and 61%"}, {"measurement": "Population Hoechst High Intensity Objects (%)", "setting": "[2]", "value": 0, "unit": "%"}, {"measurement": "Population Mitotic Cells (%)", "setting": "[2]", "value": "49% and 59%"}, {"measurement": "Population Normal (%)", "setting": "[2]", "value": 100, "unit": "%"}, {"measurement": "Population Pyknosed Nuclei (%)", "setting": "[2]", "value": "25% and 22%"}, {"measurement": "Total Cell Count", "setting": "[2]", "value": "224 and 280"}, {"measurement": "Population Apoptotic (%)", "setting": "[3]", "value": "60% and 46%"}, {"measurement": "Population Fragmented Nuclei (%)", "setting": "[3]", "value": "14% and 15%"}, {"measurement": "Population Healthy Nuclei (%)", "setting": "[3]", "value": "63% and 67%"}, {"measurement": "Population Hoechst High Intensity Objects (%)", "setting": "[3]", "value": 0, "unit": "%"}, {"measurement": "Population Mitotic Cells (%)", "setting": "[3]", "value": "40% and 53%"}, {"measurement": "Population Normal (%)", "setting": "[3]", "value": 100, "unit": "%"}, {"measurement": "Population Pyknosed Nuclei (%)", "setting": "[3]", "value": "22% and 17%"}, {"measurement": "Total Cell Count", "setting": "[3]", "value": "156 and 186"}, {"measurement": "Population Apoptotic (%)", "setting": "[4]", "value": "72% and 79%"}, {"measurement": "Population Fragmented Nuclei (%)", "setting": "[4]", "value": "28% and 23%"}, {"measurement": "Population Healthy Nuclei (%)", "setting": "[4]", "value": "52% and 63%"}, {"measurement": "Population Hoechst High Intensity Objects (%)", "setting": "[4]", "value": "1% and 0%"}, {"measurement": "Population Mitotic Cells (%)", "setting": "[4]", "value": "27% and 20%"}, {"measurement": "Population Pyknosed Nuclei (%)", "setting": "[4]", "value": "18% and 13%"}, {"measurement": "Total Cell Count", "setting": "[4]", "value": "262 and 331"}, {"measurement": "Population Apoptotic (%)", "setting": "[5]", "value": "71% and 57%"}, {"measurement": "Population Fragmented Nuclei (%)", "setting": "[5]", "value": "18% and 16%"}, {"measurement": "Population Healthy Nuclei (%)", "setting": "[5]", "value": "62% and 67%"}, {"measurement": "Population Hoechst High Intensity Objects (%)", "setting": "[5]", "value": 0, "unit": "%"}, {"measurement": "Population Mitotic Cells (%)", "setting": "[5]", "value": "28% and 42%"}, {"measurement": "Population Normal (%)", "setting": "[5]", "value": 100, "unit": "%"}, {"measurement": "Population Pyknosed Nuclei (%)", "setting": "[5]", "value": "18% and 15%"}, {"measurement": "Total Cell Count", "setting": "[5]", "value": "154 and 164"}, {"measurement": "Population Apoptotic (%)", "setting": "[6]", "value": "84% and 82%"}, {"measurement": "Population Fragmented Nuclei (%)", "setting": "[6]", "value": "32% and 30%"}, {"measurement": "Population Healthy Nuclei (%)", "setting": "[6]", "value": "56% and 58%"}, {"measurement": "Population Hoechst High Intensity Objects (%)", "setting": "[6]", "value": "1% and 0%"}, {"measurement": "Population Mitotic Cells (%)", "setting": "[6]", "value": "15% and 17%"}, {"measurement": "Population Normal (%)", "setting": "[6]", "value": 100, "unit": "%"}, {"measurement": "Population Pyknosed Nuclei (%)", "setting": "[6]", "value": 10, "unit": "%"}, {"measurement": "Total Cell Count", "setting": "[6]", "value": "300 and 395"}]}
